From ChEMBL document CHEMBL1139368, “Pt(II) complexes of a combretastatin A-4 analogous chalcone: effects of conjugation on cytotoxicity, tumor specificity, and long-term tumor growth suppression” (J Med Chem, 2009)
pIC50: −log10 of the molar value. The source made the active and inactive calls. The rule behind the calls is not given here.

What was measured:
HCT-116 = assay: Cytotoxicity against human HCT116 cells after 96 hrs by SRB assay; assay type: functional, cell-based; conditions: HCT-116, 96 h
Procedure, shortened: (§1)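 Monolayer cultures in RPMI 1640 with 10% heat-inactivated FBS and streptomycin/penicillin, 37 °C, 5% CO₂. Cells seeded day 0 at densities giving exponential growth, exposed day 1 to 0.001–10 μM, SRB read day 5 (96 h exposure); surviving cells as percentage of untreated controls, IC₅₀ taken from dose–response curves. Three independent experiments for some compounds, two for others.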

A2780 [1] = assay: Cytotoxicity against human A2780 cells after 96 hrs by SRB assay; assay type: functional, cell-based; conditions: A2780, 96 h; procedure, shortened: as §1
HCT-8 = assay: Cytotoxicity against human HCT8 cells after 96 hrs by SRB assay; assay type: functional, cell-based; conditions: HCT-8, 96 h; procedure, shortened: as §1
SW480 = assay: Cytotoxicity against human SW480 cells after 96 hrs by SRB assay; assay type: functional, cell-based; conditions: SW480, 96 h; procedure, shortened: as §1
[2] = Cytotoxicity against human 1411HP cells after 96 hrs by SRB assay; assay type: functional, cell-based; procedure, shortened: as §1
8505C = assay: Cytotoxicity against human 8505C cells after 96 hrs by SRB assay; assay type: functional, cell-based; procedure, shortened: as §1
SW-1736 = assay: Cytotoxicity against human SW1736 cells after 96 hrs by SRB assay; assay type: functional, cell-based; conditions: SW-1736, 96 h; procedure, shortened: as §1
HL-60 [3] = assay: Induction of apoptosis in human HL60 cells assessed as processing of procaspase 9 to activated caspase 9 at 10 uM by Western blotting; assay type: functional, cell-based; conditions: TDE = time-dependent effect
Procedure, shortened: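 HL-60 cells at 0.5 × 10⁶/mL, exposed to 10 μM (in 1% DMF/99% PBS) at 37 °C, sampled at 0, 3, 7, 24 and 30 h. Lysed in Tris/NaCl/Triton X-100 buffer pH 7.4, 60 μg protein on 12% SDS–PAGE, PVDF blot, anti-caspase-9 1:10,000, HRP secondary, chemiluminescence. Procaspase-9 (~46 kDa) and cleaved form (~35 kDa) followed.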

MCF7 = assay: Cytotoxicity against human MCF7 cells after 96 hrs by SRB assay; assay type: functional, cell-based; conditions: MCF7, 96 h; procedure, shortened: as §1
A-427 = assay: Cytotoxicity against human A427 cells after 96 hrs by SRB assay; assay type: functional, cell-based; conditions: A-427, 96 h; procedure, shortened: as §1
[4] = Inhibition of tubulin polymerization at 3 uM; conditions: TDE = time-dependent effect
Procedure, shortened: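 Commercial fluorescence-based tubulin polymerization kit, run as the manufacturer directs, compounds at 3 μM. Polymerization followed as RFU at excitation 360 nm, emission 465 nm. Three independent experiments.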

A2780 [5] = assay: Suppression of regrowth in human A2780 cells at 10 nM treated for 96 hrs and measured over 10 days by SRB assay; assay type: functional, cell-based
Procedure, shortened: (§2)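 SRB regrowth test: cells exposed 96 h to serial dilutions, chosen around IC₉₀, then fixed at once (day 0) or washed drug-free and grown in fresh medium for 2, 4, 6 or 10 days before SRB staining. Three independent experiments.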

HT-29 = assay: Cytotoxicity against human HT-29 cells after 96 hrs by SRB assay; assay type: functional, cell-based; conditions: HT-29, 96 h; procedure, shortened: as §1
[6] = Cytotoxicity against human A253 cells after 96 hrs by SRB assay; assay type: functional, cell-based; conditions: A253, 96 h; procedure, shortened: as §1
518A2 [7] = assay: Induction of apoptosis in human 518A2 cells assessed as increase in cleaved/activated form of caspase 3 at 1 uM after 24 hrs by Western blot analysis; assay type: functional, cell-based
Procedure, shortened: (§3)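 Cells treated 24 h at 1 μM, then rinsed in PBS and lysed in RIPA buffer with protease inhibitors. 40 μg protein per lane on SDS–PAGE, blotted to nitrocellulose, blocked in 5% milk/PBST, probed 2 h with mouse monoclonals against caspase-3, PARP and actin (loading control). HRP secondary, ECL detection, compared with untreated control.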

[8] = Induction of apoptosis in human WW070327 cells assessed as PARP cleavage at 1 uM after 24 hrs by Western blot analysis; assay type: cell-based; conditions: ww070327, 24 h; procedure, shortened: as §3
DLD-1 [9] = assay: Induction of apoptosis in human DLD1 cells assessed as PARP cleavage at 1 uM after 24 hrs by Western blot analysis; assay type: functional, cell-based; procedure, shortened: as §3
[10] = Induction of apoptosis in human WW070327 cells assessed as increase in cleaved/activated form of caspase 3 at 1 uM after 24 hrs by Western blot analysis; assay type: cell-based; conditions: ww070327, 24 h; procedure, shortened: as §3
DLD-1 [11] = assay: Induction of apoptosis in human DLD1 cells assessed as increase in cleaved/activated form of caspase 3 at 1 uM after 24 hrs by Western blot analysis; assay type: functional, cell-based; procedure, shortened: as §3
FaDu = assay: Cytotoxicity against human FADU cells after 96 hrs by SRB assay; assay type: functional, cell-based; procedure, shortened: as §1
DLD-1 [12] = assay: Cytotoxicity against human DLD1 cells after 96 hrs by SRB assay; assay type: functional, cell-based; conditions: DLD-1, 96 h; procedure, shortened: as §1
518A2 [13] = assay: Induction of apoptosis in human 518A2 cells assessed as PARP cleavage at 1 uM after 24 hrs by Western blot analysis; assay type: functional, cell-based; procedure, shortened: as §3
[14] = Cytotoxicity against human 518A2 cells after 96 hrs by SRB assay; assay type: functional, cell-based; conditions: 518A2, 96 h; procedure, shortened: as §1
A-431 [15] = assay: Suppression of regrowth in human A431 cells at 10 nM treated for 96 hrs and measured over 10 days by SRB assay; assay type: functional, cell-based; procedure, shortened: as §2
[16] = Cytotoxicity against human H12.1 cells after 96 hrs by SRB assay; assay type: functional, cell-based; procedure, shortened: as §1
[17] = Cytotoxicity against human NCI-H322 cells after 96 hrs by SRB assay; assay type: functional, cell-based; conditions: NCI-H322, 96 h; procedure, shortened: as §1
518A2 [18] = assay: Induction of apoptosis in human 518A2 cells at 10 uM after 15 hrs by TUNEL assay; assay type: functional
Procedure, shortened: (§4)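 TUNEL with fluorescein-tagged nucleotides labelling 3'-OH DNA ends, on HL-60 and 518A2 cells exposed to 10 μM for 15 h. Apoptotic cells were counted as green fluorescent spots under fluorescence microscopy and related to total cell number.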

A253 cell line = assay: Suppression of regrowth in human A253 cells at 10 nM treated for 96 hrs and measured over 10 days by SRB assay; assay type: functional, cell-based; procedure, shortened: as §2
A549 = assay: Cytotoxicity against human A549 cells after 96 hrs by SRB assay; assay type: functional, cell-based; conditions: A549, 96 h; procedure, shortened: as §1
A2780 [19] = assay: Induction of apoptosis in human A2780 cells assessed as increase in cleaved/activated form of caspase 3 at 1 uM after 24 hrs by Western blot analysis; assay type: functional, cell-based; procedure, shortened: as §3
NCI-H358 = assay: Cytotoxicity against human NCI-H358 cells after 96 hrs by SRB assay; assay type: functional, cell-based; conditions: NCI-H358, 96 h; procedure, shortened: as §1
BT-474 = assay: Cytotoxicity against human BT474 cells after 96 hrs by SRB assay; assay type: functional, cell-based; conditions: BT-474, 96 h; procedure, shortened: as §1
A2780 [20] = assay: Induction of apoptosis in human A2780 cells assessed as PARP cleavage at 1 uM after 24 hrs by Western blot analysis; assay type: functional, cell-based; procedure, shortened: as §3
[21] = Cytotoxicity against human 2102EP cells after 96 hrs by SRB assay; assay type: functional, cell-based; procedure, shortened: as §1
HL-60 [22] = assay: Induction of apoptosis in human HL60 cells at 10 uM after 15 hrs by TUNEL assay; assay type: functional; procedure, shortened: as §4
A-431 [23] = assay: Cytotoxicity against human A431 cells after 96 hrs by SRB assay; assay type: functional, cell-based; conditions: A-431, 96 h; procedure, shortened: as §1

Work on `COc1ccc(/C=C/C(=O)c2cc(OC)c(OC)c(OC)c2)cc1O` yielded a pIC50 (HCT-116) of 7.60, a pIC50 (A2780 [1]) of 7.81 and a pIC50 (HCT-8) of 7.25. It also gave a pIC50 (SW480) of 6.99, a pIC50 [2] of 6.85 and a pIC50 (8505C) of 7.30. The pIC50 (SW-1736) was 7.56, the Activity (HL-60 [3]) was “tde” and the pIC50 (MCF7) was 7.65. The pIC50 (A-427) was 7.29, the Activity [4] was “tde” and the Activity (A2780 [5]) was “Active”. For the same molecule, the pIC50 (HT-29) was 5.59, the pIC50 [6] was 7.64 and the Activity (518A2 [7]) was “Active”. The Activity [8] was “Not Active”, the Activity (DLD-1 [9]) was “Active” and the Activity [10] was “Not Active”. For the same molecule, the Activity (DLD-1 [11]) was “Active”, the pIC50 (FaDu) was 7.39 and the pIC50 (DLD-1 [12]) was 7.49. For the same molecule, the Activity (518A2 [13]) was “Active”, the pIC50 [14] was 7.47 and the Activity (A-431 [15]) was “Active”. It also gave a pIC50 [16] of 7.47, a pIC50 [17] of 7.41 and an Activity (518A2 [18]) of 50%. The Activity (A253 cell line) was “Active”, the pIC50 (A549) was 7.17 and the Activity (A2780 [19]) was “Active”. The pIC50 (NCI-H358) was 7.77, the pIC50 (BT-474) was 6.71 and the Activity (A2780 [20]) was “Active”. For the same molecule, the pIC50 [21] was 7.50, the Activity (HL-60 [22]) was 40% and the pIC50 (A-431 [23]) was 7.82.
